Assay results of several laboratories.
Each line is one published result; the experiments were not run side by side. pKd, pKi: −log10 of the molar value.
CYP2A6: Cytochrome P450 2A6 (CYP2A6, Homo sapiens, UniProt P11509)
HTR1D: 5-hydroxytryptamine receptor 1D (HTR1D, Homo sapiens, UniProt P28221)
Slc6a4: Sodium-dependent serotonin transporter (Slc6a4, Rattus norvegicus, UniProt P31652)
BRD4 BD1: Bromodomain-containing protein 4, BD1 (BRD4, Homo sapiens, UniProt O60885)

For C#Cc1ccc2oc(-c3ccccc3)cc(=O)c2c1, the pKi was less than 4.60 (CYP2A6; enzyme activity, inhibitor; 6 min, pH 7.6).
CCCCN1CCC(COC(=O)c2ccc(N)c(OCF)c2)CC1 gave a pKi of less than 5.00 (HTR1D; cell-free assay, radioligand).
Cc1cnc(-c2ccc(-c3ccc(NC(=O)Nc4c(F)cc(F)cc4F)cc3F)c3c2C(=O)NC3)[nH]1 gave a pKd of 6.51 (Tyrosine-protein kinase Yes (YES1, Homo sapiens, UniProt P07947); binding, competition with immobilised ligand).
The pKi of CN(C)CCN(Cc1ccccc1)Cc1c(F)cccc1Cl is reported as 6.67 (Slc6a4; ligand displacement, radioligand).
Cc1occc(=S)c1O gave a pKi of 5.51 (Carbonic anhydrase 15 (Mus musculus, UniProt Q99N23); enzyme activity, inhibitor, stopped-flow).
The pKi of O[C@H]1[C@H](n2cnc3c(NC(C4CCCCC4)C4CCCCC4)nc(Cl)nc32)[C@H]2C[C@@]2(CF)[C@H]1O is reported as 5.70 (HTR1D; cell-free assay, radioligand).
C#Cc1ccccc1-c1cc(=O)c2ccccc2o1 has a pKi of less than 4.60 (CYP2A6; enzyme activity, inhibitor; 6 min, pH 7.6).
For Oc1ccc(-c2nc(-c3ccncc3)c(-c3ccc(F)cc3)[nH]2)cc1, the pKd was 5.47 (BRD4 BD1; binding, ITC).
CN1CCN(Cc2cccc(Oc3ccccc3)c2)CC1 gave a pKi of less than 4.70 (Slc6a4; ligand displacement, radioligand).
Cn1nnc2ccc(NC(=O)c3cccc(C(=O)O)c3)cc21 gave a pKd of 5.16 (BRD4 BD1; binding, competition with immobilised ligand).
Nc1nc2c(ncn2[C@@H]2O[C@H](COP(=O)(O)OP(=O)(O)O)[C@@H](OP(=O)(O)OP(=O)(O)O)[C@H]2O)c(=O)[nH]1 has a pKd of 3.12 (mpl (Escherichia coli, UniProt P37773); binding, ITC).
For CC(=O)N[C@H](C(=O)N1C[C@H](O)C[C@H]1C(=O)NCc1ccc(-c2scnc2C)cc1)C(C)(C)SCCCCCCNC(=O)C[C@@H]1N=C(c2ccc(Cl)cc2)c2c(sc(C)c2C)-n2c(C)nnc21, the pKd was 7.36 (Bromodomain-containing protein 4, BD2 (BRD4, Homo sapiens, UniProt O60885); binding).
For C#Cc1ccc2c(=O)cc(-c3ccccc3)oc2c1, the pKi was less than 4.60 (CYP2A6; enzyme activity, inhibitor; 6 min, pH 7.6).
For Cc1cc(N)nc(CCc2cccc([C@@H](N)Cc3cc(C)cc(N)n3)c2)c1, the pKi was roughly 7.00 (Nitric oxide synthase 1 (Nos1, Rattus norvegicus, UniProt P29476); enzyme activity, inhibitor).
C#Cc1ccc2cc(-c3ccccc3)c(=O)oc2c1 has a pKi of less than 4.60 (CYP2A6; enzyme activity, inhibitor; 6 min, pH 7.6).
CNC(=O)[C@@]12C[C@@H]1[C@@H](n1cnc3c(NC)nc(C#C[c-]4cccc4)nc31)[C@H](O)[C@@H]2O.[Fe+2].c1cc[cH-]c1 has a pKi of 8.26 (Adenosine receptor A3 (Mus musculus, UniProt Q61618); ligand displacement, radioligand; cell membranes).
